Data published in ChEMBL document CHEMBL3872233, “Topical Treatment of Leishmania tropica Infection Using (-)-α-Bisabolol Ointment in a Hamster Model: Effectiveness and Safety Assessment” (J Nat Prod, 2016).
Activity calls are given as the source filed them. No cut-off for these calls is given here.

Experiments:
Leishmania tropica [1] = test: (§1) Antileishmanial activity against Leishmania tropica MHOM/MA/1988/LEM1314 promastigotes infected in Syrian hamster assessed as reduction in parasite load in spleen at 2 mg/kg administered intralesionally once daily on footpad for 3 weeks starting at week 7 post infection measured 1 week post last dose by qPCR analysis relative to control; format: functional, organism-based
Outline: (§2)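 Hamsters were infected in the footpad and treated daily for 21 days from week 7 post-infection, n = 10/group, and sacrificed 1 week after the last dose. Footpad skin, liver and spleen DNA was assayed by L. tropica-specific TaqMan qPCR (chromosome 29 target), in triplicate with 50 ng DNA per 25 μL reaction. Load was interpolated from Ct on a calibration curve of promastigote DNA, relative to base-ointment controls.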

Syrian golden hamster [2] = test: Toxicity in Syrian hamster infected with Leishmania tropica MHOM/MA/1988/LEM1314 promastigotes assessed as mean serum ALP levels at 5 % administered tropically on footpad for 3 weeks starting at week 7 post infection measured 1 week post last dose (reference value: 14.4 +/- 0.9 U/L); format: organism-based, Mesocricetus auratus; details: in vivo, topical_or_ocular, 168 h
Leishmania tropica [3] = test: Antileishmanial activity against Leishmania tropica MHOM/MA/1988/LEM1314 promastigotes infected in Syrian hamster assessed as reduction in lesion thickness at 2.5 % administered once daily tropically on footpad for 3 weeks starting at week 7 post infection measured 1 week post last dose relative to control; format: functional; design: scale not given: the % may be the effect or the level left
Outline: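 L. tropica stationary-phase promastigotes (3 × 10^7 in 50 μL PBS) injected into the left hind footpad. Treatment began at week 7 (+75% footpad thickness) and ran daily for 21 days, n = 10/group. Routes were 50 mg ointment on the lesion (cetyl alcohol/lanolin/petrolatum base), gavage in olive oil, or intralesional meglumine antimoniate 2 mg SbV/kg. Lesion thickness was measured weekly against base-only ointment; sacrifice was 1 week after the last dose.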

Syrian golden hamster [4] = test: Toxicity in Syrian hamster infected with Leishmania tropica MHOM/MA/1988/LEM1314 promastigotes assessed as liver weight at 1 % administered tropically on footpad for 3 weeks starting at week 7 post infection measured 1 week post last dose (reference value: 3.3 +/- 0.2 g); format: organism-based, Mesocricetus auratus; details: in vivo, topical_or_ocular, 168 h
Outline: (§3)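 Infected hamsters were treated daily for 21 days from week 7 post-infection (ointment 1–5%, 200 mg/kg gavage, or intralesional meglumine antimoniate 2 mg SbV/kg). Clinical signs and body weight were monitored during treatment and a 7-day follow-up. After sacrifice, liver and spleen were weighed and serum ALP, ALT, creatinine, urea and AST were measured with kits, compared with untreated infected animals.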

Syrian golden hamster [5] = test: Toxicity in Syrian hamster assessed as mean serum ALP levels at 5 % administered tropically on footpad for 28 days (reference value: 14.4 +/- 2 U/L); format: organism-based, Mesocricetus auratus; details: in vivo, topical_or_ocular, 672 h
Syrian golden hamster [6] = test: Toxicity in Syrian hamster infected with Leishmania tropica MHOM/MA/1988/LEM1314 promastigotes assessed as urea levels at 1 % administered tropically on footpad for 3 weeks starting at week 7 post infection measured 1 week post last dose (reference value: 32.5 +/- 0.8 mg/dl); format: organism-based, Mesocricetus auratus; details: in vivo, topical_or_ocular, 168 h
Syrian golden hamster [7] = test: Toxicity in Syrian hamster infected with Leishmania tropica MHOM/MA/1988/LEM1314 promastigotes assessed as mean serum creatinine levels at 2.5 % administered tropically on footpad for 3 weeks starting at week 7 post infection measured 1 week post last dose (reference value: 0.19 mg/dl); format: organism-based, Mesocricetus auratus; details: in vivo, topical_or_ocular, 168 h
Syrian golden hamster [8] = test: Toxicity in Syrian hamster infected with Leishmania tropica MHOM/MA/1988/LEM1314 promastigotes assessed as mean serum creatinine levels at 200 mg/kg administered through oral gavage for 3 weeks starting at week 7 post infection measured 1 week post last dose (reference value: 0.19 mg/dl); format: organism-based, Mesocricetus auratus; details: in vivo, 168 h
Syrian golden hamster [9] = test: Toxicity in Syrian hamster infected with Leishmania tropica MHOM/MA/1988/LEM1314 promastigotes assessed as liver weight at 2.5 % administered tropically on footpad for 3 weeks starting at week 7 post infection measured 1 week post last dose (reference value: 3.3 +/- 0.2 g); format: organism-based, Mesocricetus auratus; details: in vivo, topical_or_ocular, 168 h; outline: as §3
Syrian golden hamster [10] = test: Toxicity in Syrian hamster infected with Leishmania tropica MHOM/MA/1988/LEM1314 promastigotes assessed as redness at 200 mg/kg administered through oral gavage for 3 weeks starting at week 7 post infection measured during compound dosing or measured 1 week post last dose; format: organism-based, Mesocricetus auratus; details: in vivo, 168 h
Outline: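 Infected hamsters (footpad, 3 × 10^7 promastigotes) were gavaged daily for 21 days from week 7 post-infection at 200 mg/kg in olive oil, n=10.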

Syrian golden hamster [11] = test: Toxicity in Syrian hamster infected with Leishmania tropica MHOM/MA/1988/LEM1314 promastigotes assessed as mean serum ALP levels at 1 % administered tropically on footpad for 3 weeks starting at week 7 post infection measured 1 week post last dose (reference value: 14.4 +/- 0.9 U/L); format: organism-based, Mesocricetus auratus; details: in vivo, topical_or_ocular, 168 h; outline: as §3
Leishmania tropica [12] = test: as §1, with “liver” for “spleen”, “2.5 %” for “2 mg/kg”, “administered” for “administered intralesionally”, “daily tropically” for “daily”; format: functional, tissue-based; outline: as §2
Syrian golden hamster [13] = test: Toxicity in Syrian hamster assessed as change in body weight at 500 mg/kg, po or 5 % administered tropically on footpad for 28 days; format: organism-based, Mesocricetus auratus; details: in vivo, 672 h
Syrian golden hamster [14] = test: Toxicity in Syrian hamster infected with Leishmania tropica MHOM/MA/1988/LEM1314 promastigotes assessed as mean serum ALT levels at 2.5 % administered tropically on footpad for 3 weeks starting at week 7 post infection measured 1 week post last dose (reference value: 81.6 +/- 4.9 U/L); format: organism-based, Mesocricetus auratus; details: in vivo, topical_or_ocular, 168 h
Syrian golden hamster [15] = test: Toxicity in Syrian hamster infected with Leishmania tropica MHOM/MA/1988/LEM1314 promastigotes assessed as mean serum AST levels at 2.5 % administered tropically on footpad for 3 weeks starting at week 7 post infection measured 1 week post last dose (reference value: 77.1 +/- 0.9 U/L); format: organism-based, Mesocricetus auratus; details: in vivo, topical_or_ocular, 168 h
Syrian golden hamster [16] = test: Toxicity in Syrian hamster assessed as stress at 500 mg/kg, po or 5 % administered tropically on footpad for 28 days; format: organism-based, Mesocricetus auratus; details: in vivo, 672 h
Leishmania tropica [17] = test: as §1, with “liver” for “spleen”, “[…]” for “2 mg/kg”, “administered” for “administered intralesionally”, “through oral gavage” for “on footpad”; format: functional, tissue-based; outline: as §2
Syrian golden hamster [18] = test: Toxicity in Syrian hamster infected with Leishmania tropica MHOM/MA/1988/LEM1314 promastigotes assessed as urea levels at 5 % administered tropically on footpad for 3 weeks starting at week 7 post infection measured 1 week post last dose (reference value: 32.5 +/- 0.8 mg/dl); format: organism-based, Mesocricetus auratus; details: in vivo, topical_or_ocular, 168 h
Syrian golden hamster [19] = test: Toxicity in Syrian hamster infected with Leishmania tropica MHOM/MA/1988/LEM1314 promastigotes assessed as mean serum ALP levels at 200 mg/kg administered through oral gavage for 3 weeks starting at week 7 post infection measured 1 week post last dose (reference value: 14.4 +/- 0.9 U/L); format: organism-based, Mesocricetus auratus; details: in vivo, 168 h
Syrian golden hamster [20] = test: Toxicity in Syrian hamster assessed as mean serum ALT levels at 500 mg/kg administered through oral gavage for 28 days (reference value: 82.2 +/- 4.8 U/L); format: organism-based, Mesocricetus auratus; details: in vivo, 672 h
Leishmania tropica [21] = test: as §1, with “2.5 %” for “2 mg/kg”, “administered” for “administered intralesionally”, “daily tropically” for “daily”; format: functional; outline: as §2
Syrian golden hamster [22] = test: Toxicity in Syrian hamster infected with Leishmania tropica MHOM/MA/1988/LEM1314 promastigotes assessed as footpad edema at 200 mg/kg administered through oral gavage for 3 weeks starting at week 7 post infection measured during compound dosing or measured 1 week post last dose; format: organism-based, Mesocricetus auratus; details: in vivo, 168 h; outline: as §3
Syrian golden hamster [23] = test: Toxicity in Syrian hamster infected with Leishmania tropica MHOM/MA/1988/LEM1314 promastigotes assessed as mean serum AST levels at 1 % administered tropically on footpad for 3 weeks starting at week 7 post infection measured 1 week post last dose (reference value: 77.1 +/- 0.9 U/L); format: organism-based, Mesocricetus auratus; details: in vivo, topical_or_ocular, 168 h

CC(C)=CCC[C@](C)(O)[C@@H]1CC=C(C)CC1 [LEVOMENOL]
Activity (Leishmania tropica [1]): Active | Activity (Syrian golden hamster [2]): 14.7 U/L | Activity (Leishmania tropica [3]): 56.4% | Activity (Syrian golden hamster [4]): 3.2 g | Activity (Syrian golden hamster [5]): 14.1 U/L | Activity (Syrian golden hamster [6]): 33.7 mg/dL | Activity (Syrian golden hamster [7]): 0.21 mg/dL | Activity (Syrian golden hamster [8]): 0.2 mg/dL | Activity (Syrian golden hamster [9]): 3.3 g | Activity (Syrian golden hamster [10]): Non-Toxic | Activity (Syrian golden hamster [11]): 13 U/L | Activity (Leishmania tropica [12]): Active | Activity (Syrian golden hamster [13]): Non-Toxic | Activity (Syrian golden hamster [14]): 81.3 U/L | Activity (Syrian golden hamster [15]): 87 U/L | Activity (Syrian golden hamster [16]): Non-Toxic | Activity (Leishmania tropica [17]): Active | Activity (Syrian golden hamster [18]): 34.2 mg/dL | Activity (Syrian golden hamster [19]): 12.9 U/L | Activity (Syrian golden hamster [20]): 82.6 U/L | Activity (Leishmania tropica [21]): Active | Activity (Syrian golden hamster [22]): Non-Toxic | Activity (Syrian golden hamster [23]): 82.2 U/L
